The test system of assay [1] is MDA-MB-231. Briefly: Antiproliferative activity against human MDA-MB-231 cells assessed as reduction in cell viability incubated for 72 hrs by CyQuant assay. Type of assay: functional, cell-based. Conditions: MDA-MB-231, 72 h.
In the next assay the test system is MDA-MB-468. Briefly: Antiproliferative activity against human MDA-MB-468 cells harbouring STAT3 assessed as reduction in cell viability incubated for 72 hrs by CyQuant assay. Type of assay: functional, cell-based. The following applies: MDA-MB-468, 72 h.
In assay [2] the test system is MCF7. Briefly: Antiproliferative activity against human MCF7 cells assessed as reduction in cell viability incubated for 72 hrs by CyQuant assay. Type of assay: functional, cell-based. The following applies: MCF7, 72 h.
For another assay, the system named is MCF-10A. Briefly: Cytotoxicity against human MCF-10A cells assessed as reduction in cell viability incubated for 72 hrs by CyQuant assay. The assay is classed as cell-based.
Assay [3] relates to MCF7. Briefly: Antiproliferative activity against human MCF7 cells assessed as reduction in cell viability at 2 uM incubated for 24 hrs by Trypan blue exclusion dye based phase contrast microscopic analysis. Type of assay: functional. In short, it runs like this: (§1)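 Cells in 6-well culture, untreated or treated once with 2 μM compound. Harvested every 24 h (up to 96 h) and counted as viable cells by trypan blue exclusion under phase-contrast microscopy. Counts plotted against duration of treatment.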

Assay [4] deals with MDA-MB-231. In words: Antiproliferative activity against human MDA-MB-231 cells assessed as reduction in cell viability at 2 uM incubated for 24 hrs by Trypan blue exclusion dye based phase contrast microscopic analysis. The assay is classed as functional. A digest of the protocol:
as §1

Assay [5] deals with Signal transducer and activator of transcription 3 (Homo sapiens) (UniProt P40763). In words: Binding affinity to STAT3 (unknown origin) assessed as change in enthalpy by isothermal titration calorimetry.
Assay [6] shares this target. In words: Binding affinity to STAT3 (unknown origin) assessed as change in entropy by isothermal titration calorimetry.
Assay [7] has the same target. Briefly: Inhibition of oligonucleotide [32P]-labelled 5'-AGCITCATTTCCCGTAAATCCCTA hSIE probe binding to STAT3 in human MDA-MB-468 cell nuclear extract at 5 uM by EMSA analysis. The following applies: time upper […], TDE = time-dependent effect. (In EMSA bound probe runs differently from free probe, usually more slowly.)
For assay [8] the target is unchanged. Briefly: Inhibition of STAT3 phosphorylation at Y705 residues in human MDA-MB-468 whole cell lysate at 3 uM at 24 hrs by immunoblotting analysis. Type of assay: subcellular. In short, it runs like this: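 MDA-MB-468 cells (DMEM, 10% heat-inactivated FBS) treated with 3 μM compound for 3–24 h or 0.05% DMSO; equal-protein whole-cell RIPA lysates run on SDS-PAGE and immunoblotted for pY705STAT3, total STAT3 and tubulin. Representative of two to three independent determinations.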
For orientation: A western blot detects proteins with antibodies after separation by electrophoresis.

Assay [9] concerns MDA-MB-231. In words: Anticlonogenic activity against human MDA-MB-231 cells assessed as inhibition of colony formation at 0.5 to 1 uM incubated for 4 hrs by crystal violet staining based assay. Conditions: dose 0.5-1 µM. Type of assay: functional, cell-based. A digest of the protocol:
(§2)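 MDA-MB-231 cells seeded as single-cell cultures (250 cells per well), treated once the next day with compound at 0–1 μM and grown until large colonies were visible. Colonies stained with crystal violet for 4 h and photographed. Three independent determinations.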

A further assay deals with NIH3T3. Briefly: Inhibition of oligonucleotide [32P]-labelled 5'-AGATTTCTAGGAATTCAA probe binding to STAT5 homodimer in mouse NIH3T3 nuclear extract at 10 uM preincubated for 30 mins followed by MGFe probe addition by EMSA analysis.
Assay [10] has as its target T1, Signal transducer and activator of transcription 1 (Mus musculus) (UniProt P42225).
T1 sequence (whole entry): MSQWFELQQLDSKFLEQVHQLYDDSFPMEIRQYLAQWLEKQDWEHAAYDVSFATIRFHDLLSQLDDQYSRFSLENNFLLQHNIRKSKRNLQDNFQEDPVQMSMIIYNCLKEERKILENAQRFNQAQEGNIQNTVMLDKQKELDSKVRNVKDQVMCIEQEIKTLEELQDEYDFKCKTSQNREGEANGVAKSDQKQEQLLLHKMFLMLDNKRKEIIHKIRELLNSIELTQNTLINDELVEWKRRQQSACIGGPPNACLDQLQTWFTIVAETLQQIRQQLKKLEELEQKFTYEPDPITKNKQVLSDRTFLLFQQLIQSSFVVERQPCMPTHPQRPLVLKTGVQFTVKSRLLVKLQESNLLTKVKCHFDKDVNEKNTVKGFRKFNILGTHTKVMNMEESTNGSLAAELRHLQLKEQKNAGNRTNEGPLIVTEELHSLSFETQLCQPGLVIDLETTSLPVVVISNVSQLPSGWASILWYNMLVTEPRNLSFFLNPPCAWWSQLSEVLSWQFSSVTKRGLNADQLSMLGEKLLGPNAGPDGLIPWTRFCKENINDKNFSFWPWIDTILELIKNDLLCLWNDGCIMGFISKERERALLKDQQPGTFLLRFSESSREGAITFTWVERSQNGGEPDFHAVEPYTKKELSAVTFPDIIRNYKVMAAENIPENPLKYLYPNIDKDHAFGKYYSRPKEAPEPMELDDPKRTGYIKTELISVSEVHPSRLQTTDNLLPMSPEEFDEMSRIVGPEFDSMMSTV
In words: Inhibition of oligonucleotide [32P]-labelled 5'-AGCITCATTTCCCGTAAATCCCTA probe binding to STAT1 homodimer in mouse NIH3T3 nuclear extract at 10 uM preincubated for 30 mins followed by hSIE probe addition by EMSA analysis.

Assay [11] concerns MDA-MB-231. In words: Anticlonogenic activity against human MDA-MB-231 cells assessed as inhibition of colony formation upto 1 uM incubated for 4 hrs by crystal violet staining based assay. Type of assay: functional, cell-based. The following applies: dose microM <=1, time 4.0 hrs. A digest of the protocol: as §2
The test system of assay [12] is MDA-MB-231. In words: Antiproliferative activity against human MDA-MB-231 cells harbouring STAT3 assessed as reduction in cell viability at upto 10 uM incubated for 72 hrs by CyQuant assay. The assay is classed as functional, cell-based. The following applies: MDA-MB-231, 72 h.
Assay [13] deals with Signal transducer and activator of transcription 3 (Homo sapiens) (UniProt P40763). In words: Inhibition of oligonucleotide [32P]-labelled 5'-AGCITCATTTCCCGTAAATCCCTA hSIE probe binding to STAT3 in human MDA-MB-468 cell nuclear extract at 0.5 to 5 uM incubated for 3 hrs by EMSA analysis. The following applies: dose 0.5-5 µM.
For assay [14] the target is unchanged. In words: Inhibition of STAT3 phosphorylation at Y705 residues in human MDA-MB-468 whole cell lysate at 0.5 to 2 uM incubated for 2 hrs by immunoblotting analysis. Type of assay: subcellular. The following applies: dose 0.5-2 µM.

The values below come from ChEMBL document CHEMBL4706639, “Discovery of Novel Azetidine Amides as Potent Small-Molecule STAT3 Inhibitors” (J Med Chem, 2021).

Activity calls are given as the source filed them. The calls are words filed in the database; no cut-off is given here.

By EC50 is commonly meant the concentration giving half of the maximal effect.

Signal transducer and activator of transcription 3 (Homo sapiens), sequence (P40763 whole entry): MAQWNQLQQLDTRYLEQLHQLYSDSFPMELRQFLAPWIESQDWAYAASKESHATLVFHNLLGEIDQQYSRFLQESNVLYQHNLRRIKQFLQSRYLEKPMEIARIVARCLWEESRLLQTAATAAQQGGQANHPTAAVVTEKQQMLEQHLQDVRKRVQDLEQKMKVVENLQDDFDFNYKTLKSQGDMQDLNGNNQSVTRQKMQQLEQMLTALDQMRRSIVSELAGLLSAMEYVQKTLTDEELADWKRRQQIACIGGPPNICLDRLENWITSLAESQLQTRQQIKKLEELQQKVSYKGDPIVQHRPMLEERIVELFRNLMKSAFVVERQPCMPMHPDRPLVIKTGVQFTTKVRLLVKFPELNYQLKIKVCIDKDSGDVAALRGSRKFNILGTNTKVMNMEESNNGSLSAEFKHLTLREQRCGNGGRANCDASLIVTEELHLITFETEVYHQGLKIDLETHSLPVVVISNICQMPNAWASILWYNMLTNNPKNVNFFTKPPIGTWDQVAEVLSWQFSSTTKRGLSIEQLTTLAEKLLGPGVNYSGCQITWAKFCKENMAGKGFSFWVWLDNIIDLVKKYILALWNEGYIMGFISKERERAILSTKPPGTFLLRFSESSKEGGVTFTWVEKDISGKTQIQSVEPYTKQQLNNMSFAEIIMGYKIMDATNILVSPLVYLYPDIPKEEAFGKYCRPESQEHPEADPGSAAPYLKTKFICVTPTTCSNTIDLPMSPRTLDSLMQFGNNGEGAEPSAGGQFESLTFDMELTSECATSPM

In the case of `O=C1NC(=O)c2cc(N(Cc3ccc(C4CCCCC4)cn3)C(=O)[C@H]3CCN3S(=O)(=O)c3c(F)c(F)c(F)c(F)c3F)ccc21`, the EC50 was found to be 1700 nM in the assay with MDA-MB-231 [1], 1900 nM in the assay on MDA-MB-468, 7 µM in the assay on MCF7 [2] and 8.1 µM in the assay with MCF-10A. Further, in the assay on MCF7 [3], the result was inactive. Further, the result in the assay on MDA-MB-231 [4] was Active. For the same compound, in assay [5], the deltaH was -20.8 kJ/mol. Also, in [6], the -TdeltaS is -13.6 kJ/mol. Further, the inhibition result in assay [7] is “Tde”. Further, the inhibition entry in assay [8] is “inactive”. Also, the inhibition entry in the assay on MDA-MB-231 [9] was “Active”.

For the compound `CNC(=O)c1ccc(N(Cc2ccc(C3CCCCC3)cn2)C(=O)[C@H]2CCN2S(=O)(=O)c2c(F)c(F)c(F)c(F)c2F)cc1O`, the EC50 amounted to 1800 nM with MDA-MB-231 [1], 1800 nM with MDA-MB-468, 3.8 µM with MCF7 [2] and 4.6 µM in the assay on MCF-10A. The outcome in the assay with MCF7 [3] was inactive. Moreover, the inhibition entry (in the assay with NIH3T3; in assay [10]) was “Active” throughout. In [7], the inhibition entry is “Tde”. In addition, the inhibition entry in the assay on MDA-MB-231 [11] is “inactive”.

As for `CC(=O)c1cc2c(o1)C(=O)c1ccccc1C2=O` [NAPABUCASIN], the EC50 with MCF7 [2] was 1.49 µM; in the assay with MDA-MB-231 [12], 1800 nM. Also, the inhibition entry in assay [13] and in assay [14] was “Active” throughout.
